{
  "source": "ChEMBL document CHEMBL3826876",
  "about": "“Toward the Development of Specific G-Quadruplex Binders: Synthesis, Biophysical, and Biological Studies of New Hydrazone Derivatives” (J Med Chem, 2016)",
  "key": {"U2OS [1]": {"test_system": "U2OS", "assay": "Cytotoxicity against human U2OS cells assessed as cell killing after 1 hr by MTT assay", "assay_type": "functional, cell-based", "method_in_brief": "(§1)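 U2OS and HCT116 in DMEM with 10% FBS, 1% L-glutamine, seeded at 40000 cells/ml; 24 h later exposed for 1 h or 24 h, then drug-free medium 1-2 days. MTT 1 h at 37 °C, DMSO solubilisation, absorbance 595 nm. IC50 by linear regression; two independent experiments in triplicate, mean ± SE.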"}, "Homo sapiens": {"species": "Homo sapiens", "assay": "Binding affinity to human 5'-FAM/3'-TAMRA labeled telomere 21 G-quadruplex DNA assessed as increase in melting temperature by FRET assay", "method_in_brief": "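FRET melting screen in 60 mM potassium cacodylate pH 7.4, labelled probe 400 nM annealed at 85 °C for 10 min; ligands at various concentrations up to 20 µM, diluted from 10 mM DMSO stock via 10 mM HCl. Excitation 450-495 nm, emission 515-545 nm, 30-100 °C in 0.5 °C steps with 30 s hold; ΔTm by curve fitting, triplicate.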"}, "[2]": {"assay": "Binding affinity to synthetic telomere 26 G-quadruplex DNA assessed as change in melting temperature at 4 mol equiv in presence of 100 mM KCl buffer by circular dichroism spectroscopic analysis", "method_in_brief": "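CD melting, 20-100 °C at 1 °C/min, signal at 264 (parallel), 290 (antiparallel) or 280 nm (duplex). G4 DNA 10 µM or duplex 15 µM, folded by heating at 90 °C 5 min and slow cooling, in 10 mM potassium phosphate (c-kit1, Tel23, Tel26) or lithium phosphate (Tel23-p, ds12) pH 7.0 with 100 mM KCl. Ligand 4 equiv; Tm by curve fit, ΔTm vs DNA alone; duplicate average.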"}, "[3]": {"assay": "Cytotoxicity against human HCT116 cells assessed as cell killing after 1 hr by MTT assay", "assay_type": "functional, cell-based", "settings": "HCT-116, 1 h", "method_in_brief": "as §1"}, "[4]": {"assay": "Effect on synthetic telomere 26 G-quadruplex DNA topology at 4 mol equiv by circular dichroism spectroscopic analysis", "method_in_brief": "(§2)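 CD spectra at 20 °C, 230-360 nm, 3 scans averaged, baseline subtracted; 10 µM G4 or 15 µM duplex in potassium- or lithium-phosphate pH 7.0 buffers with 100 mM KCl (c-kit2, c-myc: 5 mM potassium phosphate, 20 mM KCl); ligand 4 molar equiv added to folded DNA from 6 mM DMSO stock.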"}, "[5]": {"assay": "Binding affinity to 5' and 3'-terminal G-tetrads of synthetic MYC22 G14T/G23T double mutant G-quadruplex DNA in presence of 70 mM KCl solution by NMR spectroscopic analysis", "method_in_brief": "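1H NMR titration at 25 °C, 700 MHz, water-suppressed 1D spectra; DNA 0.2-0.5 mM strand in H2O/D2O 9:1. Myc22 in 25 mM KH2PO4, 70 mM KCl, 0.2 mM EDTA, pH 7.0; c-kit2 T12/T21 in 5 mM KH2PO4, 20 mM KCl, 0.2 mM EDTA, pH 6.8. Ligand in DMSO-d6 added stepwise into the tube; imino proton shifts followed.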"}, "[6]": {"assay": "Binding affinity to synthetic c-KIT2 G-quadruplex DNA assessed as increase in thermal stability in presence of 20 mM KCl buffer by circular dichroism spectroscopic analysis", "method_in_brief": "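CD melting in 5 mM potassium phosphate, 20 mM KCl, 10 µM folded G4, heated 20-100 °C at 1 °C/min; ligand:DNA ratios 1:1, 2:1 and 4:1 compared; Tm from curve fit.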"}, "U2OS [7]": {"test_system": "U2OS", "assay": "Stabilization of nuclear G-quadruplex DNA in human U2OS cells at 0.2 to 1 uM after 24 hrs by DAPI staining based immunofluorescence assay", "assay_type": "cell-based", "method_in_brief": "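U2OS seeded at 100000 cells/ml, treated 24 h after seeding for 24 h; fixed methanol:acetic acid 3:1, 0.1% Triton X-100, 2% milk block. Stained with in-house His-purified BG4, anti-FLAG, Alexa 488 anti-rabbit; nuclei DAPI. Per-cell signal as corrected total cell fluorescence; Student's t test.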"}, "[8]": {"assay": "Binding affinity to human 5'-FAM/3'-TAMRA labeled telomere 21 parallel G-quadruplex DNA (unknown origin) assessed as change in melting temperature at 4:1 ligand:DNA ratio in presence of 100 mM KCl buffer by FRET assay", "method_in_brief": "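FRET melting of FAM/TAMRA-labelled G4 oligos (400 nM, annealed 85 °C 10 min) with ligand at 4 equiv, same buffers as CD (20 mM KCl for c-kit2 and c-myc; 100 mM KCl for telomeric parallel form, annealed at high concentration). Excitation 450-495 nm, emission 515-545 nm, read every 0.5 °C over 30-100 °C; ΔTm by curve fit; duplicate runs averaged.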"}, "[9]": {"assay": "Effect on synthetic telomere 23 parallel G-quadruplex DNA topology at 4 mol equiv by circular dichroism spectroscopic analysis", "method_in_brief": "as §2"}},
  "note": "Active and inactive are the calls of the source. The calls are words filed in the database; no cut-off is given here.",
  "data": [
    {"smiles": "Br.O=Cc1c(-c2ccccc2)nc2n1ccc1nc(-c3ccccc3)c(/C=N/NC3=NCCN3)n12", "values": [
      {"measurement": "IC50", "setting": "U2OS [1]", "result": 5.73, "unit": "µM"},
      {"measurement": "Activity", "setting": "Homo sapiens", "result": "Active"},
      {"measurement": "ΔTm", "setting": "[2]", "result": -3, "unit": "°C"},
      {"measurement": "IC50", "setting": "[3]", "result": 4.18, "unit": "µM"},
      {"measurement": "Activity", "setting": "[4]", "result": "inactive"},
      {"measurement": "Activity", "setting": "[5]", "result": "Active"},
      {"measurement": "Activity", "setting": "[6]", "result": "Dose-dependent effect"},
      {"measurement": "Activity", "setting": "U2OS [7]", "result": "Active"},
      {"measurement": "ΔTm", "setting": "[8]", "result": 7, "unit": "°C"},
      {"measurement": "Activity", "setting": "[9]", "result": "inactive"}
    ]}
  ]
}
